The target of test [1] is Human immunodeficiency virus type 1 reverse transcriptase (Human immunodeficiency virus 1, UniProt Q72547, L210W/M184V/M41L/T215Y). Kind of test: Binding affinity to HIV1 LAI reverse transcriptase M41L/L210W/T215Y/M184V mutant.
The target of test [2] is Human immunodeficiency virus type 1 reverse transcriptase (Human immunodeficiency virus 1, UniProt Q72547, L210W/M41L/T215Y). The experiment in a line: Binding affinity to HIV1 LAI reverse transcriptase M41L/L210W/T215Y mutant.
Test [3] relates to Human immunodeficiency virus type 1 reverse transcriptase (Human immunodeficiency virus 1), Q72547 [M41L,L210W,T215Y]. Kind of test: Ratio of Kpol to Kd for HIV1 LAI reverse transcriptase M41L/L210W/T215Y mutant. In outline: (§1)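 Pre-steady-state rapid quench: 400 nM active-site RT and 40 nM ³²P-P20/T57 DNA T/P were preincubated in 50 mM Tris-HCl pH 7.5, 50 mM KCl, then mixed with nucleotide in the same buffer containing 20 mM MgCl₂. Quenched with 0.3 M EDTA from 10 ms to 30 min, run on urea-PAGE. kobs came from single-exponential fits; kpol and Kd came from a hyperbolic fit versus nucleotide concentration.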

The target in test [4] is Human immunodeficiency virus type 1 reverse transcriptase (Human immunodeficiency virus 1, UniProt Q72547, M184V). The experiment in a line: Binding affinity to HIV1 LAI reverse transcriptase M184V mutant.
In test [5] the test system is Human immunodeficiency virus type 1 reverse transcriptase (Human immunodeficiency virus 1), Q72547 [M41L,L210W,T215Y,M184V]. Kind of test: Ratio of Kpol to Kd for HIV1 LAI reverse transcriptase M41L/L210W/T215Y/M184V mutant. In outline:
as §1

Test [6] is described as follows: Binding affinity to HIV1 LAI reverse transcriptase M41L/L210W/T215Y/M184V/G333D mutant. Also noted: species or system Human immunodeficiency virus 1.
Test [7] relates to Human immunodeficiency virus type 1 reverse transcriptase (Human immunodeficiency virus 1), Q72547 [M184V]. Kind of test: Ratio of Kpol to Kd for HIV1 LAI reverse transcriptase M184V mutant. In outline:
as §1

Test [8] concerns the target Human immunodeficiency virus type 1 reverse transcriptase (Human immunodeficiency virus 1) (UniProt Q72547). The experiment in a line: Ratio of Kpol to Kd for wild type HIV1 LAI reverse transcriptase. In outline: as §1
The target in test [9] is Human immunodeficiency virus type 1 reverse transcriptase (Human immunodeficiency virus 1, UniProt Q72547). Kind of test: Binding affinity to wild type HIV1 LAI reverse transcriptase. The gist of the method: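 Bacterially expressed, purified RT, corrected for active-site concentration, preincubated at 400 nM with 40 nM 5′-³²P-labelled 20-nt DNA primer annealed to a 57-nt DNA template in 50 mM Tris-HCl pH 7.5, 50 mM KCl. It was then rapid-quench mixed 1:1 with nucleotide in the same buffer plus 20 mM MgCl₂. EDTA quench at 10 ms–30 min; urea-PAGE. k_obs fitted single-exponential; K_d from hyperbolic k_obs-versus-concentration fit.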

Test [10] deals with Human immunodeficiency virus 1. The experiment in a line: Ratio of Kpol to Kd for HIV1 LAI reverse transcriptase M41L/L210W/T215Y/M184V/G333D mutant. In outline:
as §1

In test [11] the test system is Human immunodeficiency virus type 1 reverse transcriptase (Human immunodeficiency virus 1), Q72547 [M41L,L210W,T215Y,M184V]. Kind of test: Binding affinity to HIV1 LAI reverse transcriptase M41L/L210W/T215Y/M184V mutant relative to wild type.
Test [12] deals with Human immunodeficiency virus 1. The experiment in a line: Binding affinity to HIV1 LAI reverse transcriptase M41L/L210W/T215Y/M184V/G333D mutant relative to wild type.
For test [13], the system named is Human immunodeficiency virus type 1 reverse transcriptase (Human immunodeficiency virus 1), Q72547 [M184V]. The experiment in a line: Resistance (selectivity ratio) of HIV1 LAI reverse transcriptase M184V mutant relative to wild type.
For test [14], the system named is Human immunodeficiency virus type 1 reverse transcriptase (Human immunodeficiency virus 1), Q72547 [M41L,L210W,T215Y]. Kind of test: Binding affinity to HIV1 LAI reverse transcriptase M41L/L210W/T215Y mutant relative to wild type.

The structures appear in SMILES notation.

By Kd is commonly meant the concentration at which binding is half-saturated. Low readings indicate a tighter complex, high ones a looser complex.

With `Nc1ccn([C@H]2C[C@H](O)[C@@H](COP(=O)(O)OP(=O)(O)OP(=O)(O)O)O2)c(=O)n1` [DEOXYCYTIDINE TRIPHOSPHATE], the Kd in [1] was found to be 2990 nM; in [2], 1230 nM; in test [4], 2490 nM; in [6], 2510 nM; in test [9], 1140 nM. The Ratio in [3] was found to be 1.06; in [5], 0.44; in [7] it was 0.53; in test [8], 1.07; in test [10], 0.58.

In the case of `Cc1cn([C@H]2C[C@H](O)[C@@H](COP(=O)(O)OP(=O)(O)OP(=O)(O)O)O2)c(=O)[nH]c1=O` [DEOXYTHYMIDINE_TRIPHOSPHATE], the Kd in [1] stood at 2650 nM; in [2] it was 1200 nM; in [4], 2850 nM; in [6], 2900 nM; in test [9], 2080 nM.

On to `Nc1ccn([C@@H]2CS[C@H](COP(=O)(O)OP(=O)(O)OP(=O)(O)O)O2)c(=O)n1` [LAMIVUDINE TRIPHOSPHATE], for which the Kd in test [1] is 9800 nM; in test [2], 430 nM; in [4], 8200 nM; in [6], 17800 nM; in [9] it was 370 nM. Further, the Ratio in [3] is 0.04; in test [5] it was 0.0004; in test [7], 0.00061; in test [8], 0.06; in [10], 0.00028. Also, the fold change (FC) in test [11] was 61.8; in [12], 116; in test [14], 1.5. The fold resistance in test [13] came out at 48.8.

Turning to `Cc1cn([C@H]2C[C@H](N=[N+]=[N-])[C@@H](COP(=O)(O)OP(=O)(O)OP(=O)(O)O)O2)c(=O)[nH]c1=O` [ZIDOVUDINE TRIPHOSPHATE], the Ratio in test [3] came out at 4.26; in [5], 1.3; in test [7], 2.41; in test [8], 4.41; in test [10], 1.1. Besides, the fold change (FC) is 1.76 in [11], 1.81 in test [12] and 1.14 in test [14]. In addition, the affinity in [6], expressed as Kd, was 3810 nM. Besides, the fold resistance in test [13] came to 1.13.

Turning to `Cc1cn([C@H]2C[C@H](N=[N+]=[N-])[C@@H](CO[P@](=O)(O)O[P@](=O)(O)OP(=O)(O)O)O2)c(=O)[nH]c1=O` [ZIDOVUDINE TRIPHOSPHATE], the dissociation constant (Kd) stood at 3500 nM in [1], 1150 nM in test [2], 2900 nM in test [4] and 1990 nM in test [9].

The values are drawn from ChEMBL document CHEMBL1153554, “Mechanisms by which the G333D mutation in human immunodeficiency virus type 1 Reverse transcriptase facilitates dual resistance to zidovudine and lamivudine” (Antimicrob Agents Chemother, 2008).
